In PubChem BioAssay:
Calls of active or inactive are those of the source.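 The calls were made as follows, unless noted: active = inhibition of the reporter signal at or above 50%; inactive = inhibition below 50%.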

Tests used:
[1] = inhibitors of TNFa-induced NFkB p65 translocation, primary screen, imaging, HUVEC, MLSMR starter and 10KST1 sets (AID 438;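 active = inhibition above 20% together with a positive visual image hit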;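 also: compound added about 3h40 before a 20 min TNFalpha stimulation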;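 as to inhibition: signal is the nuclear over cytoplasmic p65 intensity ratio per well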); details: HUVEC TNFa-induced p65 nuclear translocation; cell count: measured here: nuclei count (cytotoxicity indicator), at 2.08 µM; inhibition: at 2 µM, stronger effect = higher value, 0% TNFa-plus-vehicle, 100% no-TNFa wells
[2] = inhibitors of mutant huntingtin aggregation, primary screen, imaging, exon1htt(103Q)mCFP cells, high-content imaging (AID 483;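 active = visual image review flags a hit and inhibition of aggregation exceeds 20%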;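 also: compound exposure lasted 3 days before fixation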;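 as to nuclei count: percent of the per-plate median nuclei count of sample wells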); details: exon1htt(103Q)mCFP cell line, aggregate imaging, at 2 µM; inhibition of aggregation: stronger effect = higher value; nuclei count: measured here: cell count, toxicity
[3] = inhibitors of E-selectin induction by TNFa, primary screen, imaging, HUVEC, immunofluorescence, MLSMR starter and 10KST1 sets (AID 487;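 active = visually confirmed hit in the image check and inhibition above 20%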;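 as to inhibition: signal is fraction of cell area covered by stained E-selectin grains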;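 as to nuclei count: 100% = median nuclei count of all wells on the same plate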); details: HUVEC TNFalpha-induced E-selectin immunofluorescence imaging, at 2 µM; inhibition: stronger effect = higher value; nuclei count: measured here: cell number, toxicity
[4] = target: Voltage-gated potassium channel subunit beta-2 (Rattus norvegicus) (UniProt P62483); assay: KvBeta enzyme negative modulators, primary screen, biochemical, NADPH fluorescence (AID 622;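 active = fluorescence slope higher than the sample average by over 3 SD, cut at about -0.22 in these data, passing the limit was not always enough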;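 also: slope of raw intensity against log time taken from 70 to 1610 s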); details: recombinant KvBeta, 4-cyanobenzaldehyde reduction, at 10 µM, stronger effect = higher value
[5] = target: Voltage-gated potassium channel subunit beta-2 (Rattus norvegicus) (UniProt P62483); assay: KvBeta positive modulators, primary screen, biochemical, NADPH fluorescence (AID 623;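 active = NADPH fluorescence slope more negative than the mean of all samples by about 3 SD, 99.7% confidence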;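 also: fluorescence intensity change per second fitted from 20 to 320 s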); details: Recombinant KvBeta, NADPH fluorescence decrease slope, 10 min; at 10 µM; stronger effect = lower value
[6] = target: Muscarinic acetylcholine receptor M4 (Homo sapiens) (UniProt P08173); assay: compounds altering M4/GIRK thallium flux, either direction, primary screen, M4 allosteric agonist project, cell-based, HEK293 M4/GIRK, BTC-AM (AID 625;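 active = fluorescence slope after compound addition differing from the mean of all tested samples at 99.7% confidence, mostly higher but some lower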;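 also: thallium influx through GIRK channels coupled to M4 in HEK293 cells with BTC-AM dye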); details: at 10 µM, actives lie on both sides
In short: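 System: HEK293 cells with M4 receptor and GIRK channels | Incubation: Cells overnight at 37 °C, BTC-AM loading 1 h, reads 2 min total | Technique: Kinetic BTC-AM fluorescence sampled at 1 Hz, 10 s pre-addition baseline | Measure: Post-addition slope, 15–24 s, of baseline-normalized fluorescence | Control set: Carbachol positive, DMSO negative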

[7] = inhibitors of Sendai virus-induced IRF3 signaling, primary screen, TLR/RLR signaling modifier project, cell-based, Sendai virus stimulus, luciferase, 10K MLSCN set (AID 602276;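 active = inhibition at or above 50% at 10 µM; inactive = inhibition below 50%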;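 also: firefly luciferase from ISG56 promoter only with Renilla not read in this screen; 0% = Sendai virus plus DMSO and 100% = medium plus DMSO without virus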); details: HEK293 RL24 IRF3 luciferase reporter, at 10 µM, stronger effect = higher value
[8] = inhibitors of poly I:C-induced TLR3 signaling, primary screen, cell-based, poly I:C stimulus, luciferase, 10K MLSCN set (AID 602277); details: HEK293-TLR3 RL24 IRF3 luciferase reporter, at 10 µM, stronger effect = higher value

Voltage-gated potassium channel subunit beta-2 (Rattus norvegicus), sequence (P62483 whole entry, looked up): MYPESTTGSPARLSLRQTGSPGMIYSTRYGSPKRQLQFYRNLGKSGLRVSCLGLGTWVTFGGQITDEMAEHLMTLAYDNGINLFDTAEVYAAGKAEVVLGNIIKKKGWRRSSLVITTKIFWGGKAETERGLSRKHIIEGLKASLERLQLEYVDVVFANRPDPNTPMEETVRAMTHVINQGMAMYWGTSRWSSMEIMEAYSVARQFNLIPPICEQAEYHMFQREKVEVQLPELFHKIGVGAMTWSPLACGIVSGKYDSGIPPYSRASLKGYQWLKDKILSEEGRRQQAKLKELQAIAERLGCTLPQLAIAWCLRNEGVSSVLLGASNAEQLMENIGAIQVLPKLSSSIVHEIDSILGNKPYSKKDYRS
Muscarinic acetylcholine receptor M4 (Homo sapiens), sequence (P08173 whole entry, looked up): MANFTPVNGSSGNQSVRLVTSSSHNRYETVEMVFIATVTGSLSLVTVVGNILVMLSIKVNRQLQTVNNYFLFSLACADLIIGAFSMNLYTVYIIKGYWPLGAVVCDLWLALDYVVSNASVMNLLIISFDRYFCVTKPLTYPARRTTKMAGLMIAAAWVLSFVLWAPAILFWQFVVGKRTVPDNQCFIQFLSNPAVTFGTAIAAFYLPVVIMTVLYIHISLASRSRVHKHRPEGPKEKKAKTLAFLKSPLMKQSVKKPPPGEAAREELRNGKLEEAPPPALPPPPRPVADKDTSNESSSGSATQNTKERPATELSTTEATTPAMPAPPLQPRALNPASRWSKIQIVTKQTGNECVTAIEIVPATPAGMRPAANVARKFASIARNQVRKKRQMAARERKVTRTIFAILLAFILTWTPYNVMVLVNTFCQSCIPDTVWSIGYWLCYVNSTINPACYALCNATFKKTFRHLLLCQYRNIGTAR

| SMILES | cell count [1] | inhibition [1] | inhibition of aggregation [2] | nuclei count [2] | inhibition [3] | nuclei count [3] | fluorescence slope [4] | NADPH fluorescence slope [5] | fluorescence slope [6] | inhibition [7] | inhibition [8] |
| --- | --- | --- | --- | --- | --- | --- | --- | --- | --- | --- | --- |
| Cn1c(=O)cc(SCC(=O)N2CCOCC2)c2ccc(Cl)cc21 | 442 | -3.9% (inactive) | -3.2% (inactive) | 89.4% | 52.1% (inactive) | 92.6% | -0.557 (inactive) | -5.8e-05 (inactive) | 0.00569 (inactive) | 15% (inactive) | 23.4% (inactive) |
| Cn1c2c(c(=O)[nH]c1=O)C(NC(=O)c1ccco1)(C(F)(F)F)C(=O)N2 (configuration not stated) | 618 | 8.2% (inactive) | -9.2% (inactive) | 108% | -95% (inactive) | 135% | -0.542 (inactive) | -6.4e-05 (inactive) | 0.00391 (inactive) | -2.84% (inactive) | 6.27% (inactive) |
| Cc1ccccc1NC(=O)c1ccccc1 | 373 | 1.7% (inactive) | 13.2% (inactive) | 104% | -49.6% (inactive) | 110% | -0.469 (inactive) | 2.1e-05 (inactive) | 0.00509 (inactive) | 1.39% (inactive) | -13% (inactive) |
| CCOc1ccc(N2CC(C(=O)Nc3ccc(F)cc3F)CC2=O)cc1 (configuration not stated) | 847 | 10.1% (inactive) | 7.4% (inactive) | 92.8% | -3.5% (inactive) | 99.9% | -0.587 (inactive) | 2.2e-05 (inactive) | 0.00677 (inactive) | 6.56% (inactive) | 26.2% (inactive) |
| COc1ccc(C2NC(c3ccc(OC)c(OC)c3OC)C(C)C(=O)C2C)c(OC)c1OC (configuration not stated) | 663 | -16.3% (inactive) | 2.6% (inactive) | 141% | -142% (inactive) | 104% | -0.474 (inactive) | -2.1e-05 (inactive) | 0.00551 (inactive) | 14.8% (inactive) | 25.4% (inactive) |
| O=C(CCCCCn1c(SCc2ccncc2)nc2ccccc2c1=O)NCc1ccco1 | 458 | -10.3% (inactive) | -29.8% (inactive) | 109% | -25.1% (inactive) | 94.5% | -0.498 (inactive) | -1.1e-05 (inactive) | 0.00498 (inactive) | 8.7% (inactive) | 15.5% (inactive) |
| CCn1c(=S)sc2nc(C)sc21 | 266 | 1.3% (inactive) | -4.4% (inactive) | 76.2% | -38.4% (inactive) | 124% | -0.598 (inactive) | 3.2e-06 (inactive) | 0.00458 (inactive) | 13.4% (inactive) | 15% (inactive) |
| COc1ccc(CCn2c(N)c(C#N)c3nc4ccccc4nc32)cc1OC | 397 | -2.3% (inactive) | -8% (inactive) | 105% | 21.9% (inactive) | 150% | -0.52 (inactive) | -5.8e-05 (inactive) | 0.00433 (inactive) | 17.3% (inactive) | 13.6% (inactive) |
| CCOc1ccc(C(=O)Cc2ccc3oc(C(=O)O)cc3c2)c(O)c1 | 580 | 10.2% (inactive) | 4.1% (inactive) | 63.8% | -3.3% (inactive) | 97.5% | -0.522 (inactive) | -4.9e-05 (inactive) | 0.00668 (inactive) | 16.4% (inactive) | 22.3% (inactive) |
| Cc1cccc(N(C)C(=O)c2coc(=O)c3ccccc23)c1 | 199 | -0.8% (inactive) | -9.3% (inactive) | 105% | -1.9% (inactive) | 104% | -0.563 (inactive) | 1.4e-05 (inactive) | 0.00467 (inactive) | 14.1% (inactive) | 26.6% (inactive) |
| COCCCNC(=O)CCc1nc(-c2ccccc2Cl)no1 | 476 | 8.6% (inactive) | -10.1% (inactive) | 95.7% | -130% (inactive) | 132% | -0.556 (inactive) | -9.5e-06 (inactive) | 0.00327 (inactive) | 17.7% (inactive) | 23.4% (inactive) |
| Cc1ccc2nc(SCC(=O)NCc3ccco3)c(C#N)cc2c1 | 388 | -4.7% (inactive) | 17.5% (inactive) | 100% | 1.8% (inactive) | 99.6% | -0.592 (inactive) | 1.6e-05 (inactive) | 0.00711 (inactive) | -4.71% (inactive) | -2.98% (inactive) |
| CCn1cc(C2=NOC(C(=O)Nc3cc(C)nn3-c3ccccc3)C2)c(C)n1 (configuration not stated) | 542 | -3.4% (inactive) | 11.1% (inactive) | 93.2% | -52.6% (inactive) | 84.5% | -0.448 (inactive) | 9.7e-06 (inactive) | 0.00533 (inactive) | -1.87% (inactive) | 98.7% (active) |
| O=C(Nc1cccc(C(=O)N2CCOCC2)c1)c1cccnc1 | 282 | -15.4% (inactive) | -7.7% (inactive) | 106% | -25.3% (inactive) | 116% | -0.546 (inactive) | -0.000161 (inactive) | 0.00393 (inactive) | -1.23% (inactive) | 0.71% (inactive) |
| O=C(O)CCN1C(=O)c2ccccc2C1=O | 325 | 5.2% (inactive) | -1.9% (inactive) | 91.2% | -54.5% (inactive) | 107% | -0.585 (inactive) | -3e-05 (inactive) | 0.00348 (inactive) | 14.6% (inactive) | 6.42% (inactive) |
| c1csc(-c2nc3nc4ccccc4nc3n2Cc2ccc3c(c2)OCO3)c1 | 837 | 1.7% (inactive) | -18.6% (inactive) | 114% | -9.5% (inactive) | 108% | -0.405 (inactive) | -4.1e-05 (inactive) | 0.00582 (inactive) | -28.9% (inactive) | -79.4% (inactive) |
| COc1cccc(CNC(=O)C2CCN(S(=O)(=O)c3ccc(F)cc3)CC2)c1 | 603 | 9.6% (inactive) | 5.3% (inactive) | 103% | -47.8% (inactive) | 123% | -0.553 (inactive) | -5.5e-05 (inactive) | 0.00553 (inactive) | 19.5% (inactive) | 20.1% (inactive) |
| CCn1c(=O)n(CC(=O)N(C)Cc2ccccc2)c(=O)c2ccccc21 | 684 | -16.4% (inactive) | 3.2% (inactive) | 120% | 65.6% (active) | 94.4% | -0.559 (inactive) | -2.3e-05 (inactive) | 0.00592 (inactive) | 11.1% (inactive) | 10.9% (inactive) |
| CCNC(=O)C1CC(=O)N(Cc2ccc3c(c2)OCO3)C(=Nc2ccc(OCC)cc2)S1 (configuration not stated) | 577 | -3.7% (inactive) | 13.6% (inactive) | 108% | -3.2% (inactive) | 119% | -0.588 (inactive) | 1.7e-05 (inactive) | 0.00371 (inactive) | 17.9% (inactive) | 21.2% (inactive) |
| Nc1nc(C2C(=O)CCCC2=O)cs1 | 391 | -16.3% (inactive) | -1.6% (inactive) | 103% | -93.1% (inactive) | 148% | -0.511 (inactive) | -9.1e-05 (inactive) | 0.00345 (inactive) | 8.39% (inactive) | 2.35% (inactive) |
| CCOC(=O)C1CCN(C(=O)CSc2n[nH]c(=O)[nH]c2=O)CC1 | 653 | 7.8% (inactive) | 16.5% (inactive) | 88.6% | 34.2% (inactive) | 114% | -0.339 (inactive) | -5.5e-05 (inactive) | 0.00512 (inactive) | 12.2% (inactive) | 9.53% (inactive) |
| O=C(c1ccc2c(c1)OCO2)N1CCNc2ccccc2C1 | 518 | -0.5% (inactive) | 21.2% (inactive) | 91% | -14.3% (inactive) | 85.2% | -0.559 (inactive) | -3.1e-05 (inactive) | 0.00561 (inactive) | 8.51% (inactive) | 2.68% (inactive) |
| O=C(c1ccc(Cl)cc1)C1CCN(C(=O)NC2CCCCC2)CC1 | 456 | -15% (inactive) | 13.9% (inactive) | 86.5% | -37.3% (inactive) | 104% | -0.541 (inactive) | -1.3e-05 (inactive) | 0.00452 (inactive) | 4.14% (inactive) | -12.4% (inactive) |
| Cc1ccc(C(=O)Nc2nc3c(s2)CCCC3)o1 | 341 | -4% (inactive) | -8.3% (inactive) | 101% | -96.9% (inactive) | 120% | -0.561 (inactive) | -4.4e-05 (inactive) | 0.00262 (inactive) | -30.4% (inactive) | -89.5% (inactive) |
| CC(=O)NCC(=O)OC(C)C(=O)Nc1ccc(C(C)=O)cc1 (configuration not stated) | 413 | -12.7% (inactive) | 6.4% (inactive) | 116% | -12.6% (inactive) | 115% | -0.591 (inactive) | -4.9e-05 (inactive) | 0.0073 (inactive) | -0.376% (inactive) | 0.897% (inactive) |
| COc1ccc(OC)c(C2=NOC(C(=O)NCCN3CCOCC3)C2)c1 (configuration not stated) | 715 | -22.4% (inactive) | 12.9% (inactive) | 96% | -20.4% (inactive) | 85.7% | -0.62 (inactive) | 3.7e-06 (inactive) | 0.00547 (inactive) | 17.7% (inactive) | 25% (inactive) |
| CCOc1cc(S(=O)(=O)NCc2ccccn2)c(C)cc1C | 412 | -15.9% (inactive) | -0.5% (inactive) | 112% | -20% (inactive) | 68.1% | -0.44 (inactive) | -3.9e-05 (inactive) | 0.0075 (inactive) | 8.05% (inactive) | 20.9% (inactive) |
